Reference: ChEMBL document CHEMBL1138725, “Discovery of novel 2-(aminoheteroaryl)-thiazole-5-carboxamides as potent and orally active Src-family kinase p56(Lck) inhibitors” (Bioorg Med Chem Lett, 2004)

How the values were obtained:
[1] = In vitro inhibitory activity against recombinant p56 lck tyrosine kinase expressed as a His-tagged protein in insect cells
Method in brief: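 Mean of three separate experiments, with standard deviation within ±10%.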

[2] = […] inhibitory activity against proliferation of normal human peripheral blood T lymphocytes; assay type: functional
[3] = Half-life was determined in rats at a single dose of 10 mg/kg i.v. and p.o.; assay type: ADME, organism-based; parameters: dose 10 mg/kg, route oral; settings: rat, in vivo, po
[4] = Inhibitory activity against Fibroblast growth factor receptor 1
Method in brief: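 Enzyme IC50 was measured within a kinase selectivity panel and is reported as the mean of three experiments.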

[5] = Mean residence time was determined in rats at a single dose of 10 mg/kg i.v. and p.o.; assay type: ADME, organism-based; parameters: dose 10 mg/kg, route oral; settings: rat, in vivo, po
[6] = Time required to reach the maximum plasma concentration was determined in rats at a single dose of 10 mg/kg i.v. and p.o.; assay type: ADME, organism-based; parameters: dose 10 mg/kg, route oral; settings: rat, po
[7] = Maximum plasma concentration was determined in rats at a single dose of 10 mg/kg i.v. and p.o.; assay type: ADME, organism-based; parameters: dose 10 mg/kg, route oral; settings: rat, po
[8] = Plasma protein binding in mouse was determined; assay type: ADME, cell-free
[9] = species: Rattus norvegicus; test: Dose required for inhibition of paw swelling in rat adjuvant rheumatoid arthritis model; significant reduction observed after 7 days; assay type: functional
[10] = molecular target: Cyclin-dependent kinase 2 (Homo sapiens, UniProt P24941); test: Inhibitory activity against Cyclin-dependent kinase 2
[11] = molecular target: Tyrosine-protein kinase HCK (Homo sapiens, UniProt P08631); test: inhibitory activity against Hck kinase
[12] = molecular target: Vascular endothelial growth factor receptor 2 (Homo sapiens, UniProt P35968); test: inhibitory activity against Vascular endothelial growth factor receptor 2
Method in brief: (§1)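 Kinase selectivity panel: IC50 for inhibition of each isolated kinase enzyme, reported as the mean of three experiments.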

[13] = molecular target: Cyclin-dependent kinase 4 (Homo sapiens, UniProt P11802); test: Inhibitory activity against Cyclin-dependent kinase 4; method in brief: as §1
[14] = Oral bioavailability was determined in rats at a single dose of 10 mg/kg i.v. and p.o.; assay type: ADME, organism-based; settings: rat, in vivo
[15] = molecular target: T1, Tyrosine-protein kinase JAK3 (Homo sapiens, UniProt P52333); test: inhibitory activity against Janus kinase 3
T1 sequence (P52333 whole entry): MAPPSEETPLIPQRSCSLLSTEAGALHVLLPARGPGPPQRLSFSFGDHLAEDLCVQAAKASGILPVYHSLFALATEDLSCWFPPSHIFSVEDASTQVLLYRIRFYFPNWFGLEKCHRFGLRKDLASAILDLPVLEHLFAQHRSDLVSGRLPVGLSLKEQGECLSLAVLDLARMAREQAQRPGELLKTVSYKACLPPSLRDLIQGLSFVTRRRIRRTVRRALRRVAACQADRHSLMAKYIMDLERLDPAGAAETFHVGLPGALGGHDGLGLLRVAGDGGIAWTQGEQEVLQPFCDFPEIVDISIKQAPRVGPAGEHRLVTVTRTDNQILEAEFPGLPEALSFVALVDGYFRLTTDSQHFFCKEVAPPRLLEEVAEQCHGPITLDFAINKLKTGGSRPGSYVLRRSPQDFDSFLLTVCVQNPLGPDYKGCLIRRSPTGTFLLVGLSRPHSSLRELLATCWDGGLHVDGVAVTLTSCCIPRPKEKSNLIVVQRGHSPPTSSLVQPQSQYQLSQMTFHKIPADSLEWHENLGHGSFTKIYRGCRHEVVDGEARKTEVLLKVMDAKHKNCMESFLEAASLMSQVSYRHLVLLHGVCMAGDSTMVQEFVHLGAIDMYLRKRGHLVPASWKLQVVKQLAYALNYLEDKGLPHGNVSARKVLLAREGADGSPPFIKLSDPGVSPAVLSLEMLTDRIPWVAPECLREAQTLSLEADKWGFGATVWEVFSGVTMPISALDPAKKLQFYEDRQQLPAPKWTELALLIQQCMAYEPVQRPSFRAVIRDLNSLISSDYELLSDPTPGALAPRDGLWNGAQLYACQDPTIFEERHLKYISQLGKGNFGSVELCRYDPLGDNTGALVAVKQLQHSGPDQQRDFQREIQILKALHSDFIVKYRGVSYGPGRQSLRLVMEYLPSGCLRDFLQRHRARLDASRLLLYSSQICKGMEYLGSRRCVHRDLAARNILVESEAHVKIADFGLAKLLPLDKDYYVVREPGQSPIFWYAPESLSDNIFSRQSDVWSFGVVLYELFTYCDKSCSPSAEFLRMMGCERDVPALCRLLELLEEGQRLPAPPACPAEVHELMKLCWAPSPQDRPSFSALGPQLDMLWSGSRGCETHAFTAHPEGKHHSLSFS
Method in brief: (§2)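 Purified kinase enzyme inhibition, reported as IC50 in µM. Each value is the mean of three independent experiments.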

[16] = molecular target: Tyrosine-protein kinase Fgr (Homo sapiens, UniProt P09769); test: Inhibitory activity against Fgr kinase; method in brief: as §1
[17] = species: Rattus norvegicus; test: Dose required for inhibition of paw swelling in rat adjuvant rheumatoid arthritis model; significant reduction observed after 24 hrs; assay type: functional
[18] = molecular target: Proto-oncogene tyrosine-protein kinase Src (Homo sapiens, UniProt P12931); test: Inhibitory activity against Src tyrosine kinase; method in brief: as §2
[19] = molecular target: Receptor tyrosine-protein kinase erbB-2 (Homo sapiens, UniProt P04626); test: Inhibitory activity against HER2 kinase; method in brief: as §1
[20] = Plasma clearance was determined in rats at a single dose of 10 mg/kg i.v. and p.o.; assay type: ADME, organism-based; parameters: dose 10 mg/kg, route oral; settings: rat, in vivo, po

Cyclin-dependent kinase 4, sequence (P11802 whole entry): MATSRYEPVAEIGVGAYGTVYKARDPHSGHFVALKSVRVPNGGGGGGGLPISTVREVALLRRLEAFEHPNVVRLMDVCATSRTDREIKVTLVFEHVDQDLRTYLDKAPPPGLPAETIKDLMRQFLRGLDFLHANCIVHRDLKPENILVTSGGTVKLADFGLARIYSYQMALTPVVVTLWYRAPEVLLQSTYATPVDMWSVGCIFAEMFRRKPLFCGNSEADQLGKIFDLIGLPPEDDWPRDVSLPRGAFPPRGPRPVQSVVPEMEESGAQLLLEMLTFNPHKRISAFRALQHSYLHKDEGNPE
Tyrosine-protein kinase Fgr, sequence (P09769 whole entry): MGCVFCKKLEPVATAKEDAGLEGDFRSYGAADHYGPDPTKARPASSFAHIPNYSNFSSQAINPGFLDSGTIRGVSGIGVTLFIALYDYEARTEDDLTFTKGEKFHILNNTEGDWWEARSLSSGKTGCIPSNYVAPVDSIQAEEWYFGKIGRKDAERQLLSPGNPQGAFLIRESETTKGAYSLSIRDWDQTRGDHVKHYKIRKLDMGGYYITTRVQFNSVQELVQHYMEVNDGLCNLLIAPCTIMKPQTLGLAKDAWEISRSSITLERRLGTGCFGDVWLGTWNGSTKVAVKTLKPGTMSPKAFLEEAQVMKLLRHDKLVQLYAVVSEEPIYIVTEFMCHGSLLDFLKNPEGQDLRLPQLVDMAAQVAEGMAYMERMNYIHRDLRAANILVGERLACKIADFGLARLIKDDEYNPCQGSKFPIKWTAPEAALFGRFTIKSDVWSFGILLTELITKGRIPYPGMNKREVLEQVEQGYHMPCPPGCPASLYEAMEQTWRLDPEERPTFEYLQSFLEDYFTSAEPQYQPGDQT
Vascular endothelial growth factor receptor 2, sequence (P35968 whole entry): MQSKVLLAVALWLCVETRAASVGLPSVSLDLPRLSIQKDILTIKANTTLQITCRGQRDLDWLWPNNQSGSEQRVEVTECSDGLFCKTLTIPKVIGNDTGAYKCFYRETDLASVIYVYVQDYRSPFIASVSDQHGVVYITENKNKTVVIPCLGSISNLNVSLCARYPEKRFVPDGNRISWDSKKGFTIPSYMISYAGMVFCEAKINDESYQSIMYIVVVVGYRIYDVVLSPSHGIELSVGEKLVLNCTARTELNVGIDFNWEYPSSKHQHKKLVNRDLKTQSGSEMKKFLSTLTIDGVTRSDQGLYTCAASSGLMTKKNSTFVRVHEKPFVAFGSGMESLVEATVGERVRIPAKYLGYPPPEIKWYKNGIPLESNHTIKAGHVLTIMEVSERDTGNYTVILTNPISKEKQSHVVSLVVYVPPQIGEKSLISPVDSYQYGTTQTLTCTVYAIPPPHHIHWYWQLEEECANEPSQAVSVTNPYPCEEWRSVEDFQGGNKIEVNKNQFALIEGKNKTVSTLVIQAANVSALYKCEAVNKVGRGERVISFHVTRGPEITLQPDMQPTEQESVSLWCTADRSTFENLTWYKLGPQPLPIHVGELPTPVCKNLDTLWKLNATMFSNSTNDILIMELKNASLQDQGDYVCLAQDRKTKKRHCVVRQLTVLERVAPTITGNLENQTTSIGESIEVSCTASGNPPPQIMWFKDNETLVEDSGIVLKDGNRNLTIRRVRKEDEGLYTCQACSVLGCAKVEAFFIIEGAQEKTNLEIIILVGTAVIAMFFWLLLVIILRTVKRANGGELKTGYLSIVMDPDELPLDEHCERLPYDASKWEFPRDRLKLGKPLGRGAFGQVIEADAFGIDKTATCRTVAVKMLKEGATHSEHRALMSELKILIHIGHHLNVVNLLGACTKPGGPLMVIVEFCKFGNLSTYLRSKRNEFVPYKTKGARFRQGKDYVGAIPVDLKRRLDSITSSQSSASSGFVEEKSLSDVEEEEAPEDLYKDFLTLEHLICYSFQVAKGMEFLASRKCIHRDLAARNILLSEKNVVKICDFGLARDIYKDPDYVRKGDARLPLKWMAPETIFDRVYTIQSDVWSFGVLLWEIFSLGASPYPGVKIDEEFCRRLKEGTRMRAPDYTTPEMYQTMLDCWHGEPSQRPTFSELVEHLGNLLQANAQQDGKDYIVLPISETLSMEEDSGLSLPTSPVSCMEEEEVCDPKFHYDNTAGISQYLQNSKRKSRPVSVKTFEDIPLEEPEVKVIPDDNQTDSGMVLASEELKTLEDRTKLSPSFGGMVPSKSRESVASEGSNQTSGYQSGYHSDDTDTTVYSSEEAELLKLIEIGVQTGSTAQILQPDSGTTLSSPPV
Receptor tyrosine-protein kinase erbB-2, sequence (P04626 whole entry): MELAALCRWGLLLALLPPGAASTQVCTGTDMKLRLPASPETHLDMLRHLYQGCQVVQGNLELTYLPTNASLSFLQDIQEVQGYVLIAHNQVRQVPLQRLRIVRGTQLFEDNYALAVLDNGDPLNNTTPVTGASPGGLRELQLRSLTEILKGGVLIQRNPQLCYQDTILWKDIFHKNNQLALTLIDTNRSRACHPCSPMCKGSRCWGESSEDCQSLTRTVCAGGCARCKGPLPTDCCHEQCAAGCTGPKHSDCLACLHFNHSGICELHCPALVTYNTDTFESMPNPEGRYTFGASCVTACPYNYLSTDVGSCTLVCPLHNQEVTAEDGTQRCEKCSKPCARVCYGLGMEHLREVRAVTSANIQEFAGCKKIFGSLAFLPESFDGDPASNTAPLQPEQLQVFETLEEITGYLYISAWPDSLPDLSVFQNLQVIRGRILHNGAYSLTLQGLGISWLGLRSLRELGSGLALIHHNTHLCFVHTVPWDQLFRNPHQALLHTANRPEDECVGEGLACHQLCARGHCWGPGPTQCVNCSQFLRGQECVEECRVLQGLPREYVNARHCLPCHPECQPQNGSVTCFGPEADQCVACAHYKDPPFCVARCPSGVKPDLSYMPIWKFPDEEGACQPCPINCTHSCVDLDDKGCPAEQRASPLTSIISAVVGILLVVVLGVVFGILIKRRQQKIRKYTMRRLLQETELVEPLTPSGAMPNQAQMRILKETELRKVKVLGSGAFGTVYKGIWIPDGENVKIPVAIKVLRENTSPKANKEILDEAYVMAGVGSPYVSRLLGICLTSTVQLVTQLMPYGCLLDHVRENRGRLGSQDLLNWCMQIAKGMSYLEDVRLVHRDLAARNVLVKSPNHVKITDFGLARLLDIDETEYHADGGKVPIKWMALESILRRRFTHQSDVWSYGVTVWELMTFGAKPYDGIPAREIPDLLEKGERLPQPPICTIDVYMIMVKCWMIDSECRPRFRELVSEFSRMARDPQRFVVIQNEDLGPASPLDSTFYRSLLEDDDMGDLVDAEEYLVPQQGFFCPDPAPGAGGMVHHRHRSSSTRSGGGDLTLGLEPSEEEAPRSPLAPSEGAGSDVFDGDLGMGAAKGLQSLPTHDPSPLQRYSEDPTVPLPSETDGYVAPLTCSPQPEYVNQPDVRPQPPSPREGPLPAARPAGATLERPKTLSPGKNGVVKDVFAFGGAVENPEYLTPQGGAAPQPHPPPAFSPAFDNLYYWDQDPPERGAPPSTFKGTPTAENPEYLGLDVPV
Tyrosine-protein kinase HCK, sequence (P08631 whole entry): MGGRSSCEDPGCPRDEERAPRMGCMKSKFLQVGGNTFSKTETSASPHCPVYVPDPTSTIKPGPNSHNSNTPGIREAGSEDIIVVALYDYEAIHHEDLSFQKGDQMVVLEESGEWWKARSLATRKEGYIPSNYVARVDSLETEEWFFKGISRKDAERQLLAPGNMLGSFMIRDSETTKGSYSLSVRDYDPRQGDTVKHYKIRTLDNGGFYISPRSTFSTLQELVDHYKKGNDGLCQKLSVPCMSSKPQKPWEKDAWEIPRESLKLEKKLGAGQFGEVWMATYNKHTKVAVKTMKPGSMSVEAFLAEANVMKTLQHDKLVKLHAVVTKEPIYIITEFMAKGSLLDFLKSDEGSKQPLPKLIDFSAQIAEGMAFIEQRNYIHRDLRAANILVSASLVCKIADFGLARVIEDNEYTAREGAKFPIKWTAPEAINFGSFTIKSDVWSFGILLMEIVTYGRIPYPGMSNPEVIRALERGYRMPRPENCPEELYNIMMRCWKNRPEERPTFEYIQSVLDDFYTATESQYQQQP
Proto-oncogene tyrosine-protein kinase Src, sequence (P12931 2-536 limits assumed): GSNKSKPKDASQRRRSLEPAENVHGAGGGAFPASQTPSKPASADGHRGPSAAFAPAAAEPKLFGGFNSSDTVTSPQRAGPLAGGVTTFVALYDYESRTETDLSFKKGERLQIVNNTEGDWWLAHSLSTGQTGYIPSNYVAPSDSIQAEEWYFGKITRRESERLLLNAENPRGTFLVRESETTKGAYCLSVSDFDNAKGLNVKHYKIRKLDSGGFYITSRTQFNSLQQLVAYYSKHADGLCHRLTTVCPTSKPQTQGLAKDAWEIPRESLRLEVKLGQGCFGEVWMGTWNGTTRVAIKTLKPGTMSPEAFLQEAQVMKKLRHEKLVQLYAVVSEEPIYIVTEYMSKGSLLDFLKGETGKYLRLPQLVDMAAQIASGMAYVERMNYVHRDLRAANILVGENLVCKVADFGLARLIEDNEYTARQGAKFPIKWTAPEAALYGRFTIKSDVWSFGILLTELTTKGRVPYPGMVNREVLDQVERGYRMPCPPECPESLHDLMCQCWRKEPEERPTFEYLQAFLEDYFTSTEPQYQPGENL

| SMILES | IC50 [1] | IC50 [2] | further results |
| --- | --- | --- | --- |
| Cc1cccc(Cl)c1NC(=O)c1cnc(NC(=O)C2CC2)s1 | 35 nM |  |  |
| Cc1cccc(Cl)c1NC(=O)c1cnc(Nc2cccc(N3CCN[C@@H](C)C3)n2)s1 | < 1 nM | 6 nM |  |
| Cc1cccc(Cl)c1NC(=O)c1cnc(Nc2ccccc2)s1 | 0.6 nM | 210 nM |  |
| Cc1cccc(Cl)c1NC(=O)c1cnc(Nc2ccnnc2)s1 | 4 nM | 350 nM |  |
| Cc1cccc(Cl)c1NC(=O)c1cnc(Nc2cc(NCCN3CCCC3)ncn2)s1 | 0.4 nM | 19 nM | Ki [1]: 0.06 nM |
| Cc1cccc(Cl)c1NC(=O)c1cnc(Nc2cccc(NCCN3CCOCC3)n2)s1 | < 1 nM | 11 nM |  |
| Cc1cc(C)nc(Nc2ncc(C(=O)Nc3c(C)cccc3Cl)s2)n1 | 50 nM |  |  |
| Cc1ccnc(Nc2ncc(C(=O)Nc3c(C)cccc3Cl)s2)c1 | 0.5 nM | 85 nM |  |
| Cc1cccc(Cl)c1NC(=O)c1cnc(NC2CCCCC2)s1 | 374 nM |  |  |
| Cc1cccc(Cl)c1NC(=O)c1cnc(Nc2cc(NCCN3CCOCC3)ncn2)s1 | 4 nM | 17 nM |  |
| Cc1cc(C)nc(Nc2ncc(C(=O)Nc3c(C)cccc3Cl)s2)c1 | 4 nM |  |  |
| Cc1cccnc1Nc1ncc(C(=O)Nc2c(C)cccc2Cl)s1 | 7.3 nM | 365 nM |  |
| Cc1cccc(Cl)c1NC(=O)c1cnc(Nc2cc(N3CCOCC3)ncn2)s1 | < 1 nM | 3 nM |  |
| Cc1cccc(Cl)c1NC(=O)c1cnc(Nc2cccnc2)s1 | 6.7 nM |  |  |
| Cc1cc(C)cc(Nc2ncc(C(=O)Nc3c(C)cccc3Cl)s2)c1 | 2 nM | 883 nM |  |
| Cc1cccc(Cl)c1NC(=O)c1cnc(Nc2ccccn2)s1 | 1.2 nM |  |  |
| Cc1cccc(Cl)c1NC(=O)c1cnc(Nc2ccncc2)s1 | 10 nM |  |  |
| Cc1ccc(Nc2ncc(C(=O)Nc3c(C)cccc3Cl)s2)nc1 | 1.1 nM | 156 nM |  |
| Cc1cc(N(C)c2ncc(C(=O)Nc3c(C)cccc3Cl)s2)nc(C)n1 | 2340 nM |  |  |
| Cc1cc(Nc2ncc(C(=O)Nc3c(C)cccc3Cl)s2)nc(C)n1 | 1.2 nM | 80 nM | half-life [3]: 4 h; IC50 [4]: > 10000 nM; MRT [5]: 4 h; Tmax [6]: 1 h; Cmax [7]: 2000 nM; Binding [8]: 93.6%; Dose [9]: 1 mg/kg; IC50 [10]: > 25000 nM; IC50 [11]: 2 nM; IC50 [12]: > 10000 nM; IC50 [13]: > 25000 nM; bioavailability [14]: 65%; Ki [1]: 0.13 nM; IC50 [15]: 6 nM; IC50 [16]: < 1 nM; Dose [17]: 3 mg/kg; IC50 [18]: < 1 nM; IC50 [19]: 5200 nM; Cl [20]: 29 mL/min/kg |
| Cc1cc(Nc2ncc(C(=O)N(C)c3c(C)cccc3Cl)s2)nc(C)n1 | 277 nM |  |  |
| Cc1cccc(Nc2ncc(C(=O)Nc3c(C)cccc3Cl)s2)n1 | < 1 nM | 106 nM |  |
